Results from ChEMBL document CHEMBL1949561, “Synthesis and triplex-forming ability of oligonucleotides bearing 1-substituted 1H-1,2,3-triazole nucleobases” (Bioorg Med Chem, 2011).

Assays:
Type in all cases: nucleic-acid assay
Nucleic Acid [1] = assay: Binding affinity to5'-GCTAAAAAGACAGAGAGATCG-3'/5'- CGATCTCTCTGTCTTTTTAGC-3' double stranded DNA assessed as melting temperature at 1.5 uM in sodium phosphate buffer at pH 7 by UV spectrophotometric analysis
How it was run: (§1)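 UV melting of triplexes between each modified TFO and the 21-bp duplex target, in 7 mM sodium phosphate buffer (pH 7.0), 140 mM KCl and 10 mM MgCl₂. Each oligonucleotide at 1.5 µM final. Absorbance followed at 260 nm from 5 °C to 85 °C, scanned at 0.5 °C/min, to give Tm.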

Nucleic Acid [2] = assay: Binding affinity to 5'-GCTAAAAAGAAAGAGAGATCG-3'/5'- CGATCTCTCTTTCTTTTTAGC-3' double stranded DNA assessed as melting temperature at 1.5 uM in sodium phosphate buffer at pH 7 by UV spectrophotometric analysis; how it was run: as §1
Nucleic Acid [3] = assay: Binding affinity to 5'-GCTAAAAAGATAGAGAGATCG-3'/5'- CGATCTCTCTATCTTTTTAGC-3' double stranded DNA assessed as melting temperature at 1.5 uM in sodium phosphate buffer at pH 7 by UV spectrophotometric analysis; how it was run: as §1
Nucleic Acid [4] = assay: Binding affinity to 5'-GCTAAAAAGAGAGAGAGATCG-3'/5'- CGATCTCTCTCTCTTTTTAGC-3' double stranded DNA assessed as melting temperature at 1.5 uM in sodium phosphate buffer at pH 7 by UV spectrophotometric analysis; how it was run: as §1

| SMILES | Tm (Nucleic Acid [1]) [°C] | Tm (Nucleic Acid [2]) [°C] | Tm (Nucleic Acid [3]) [°C] | Tm (Nucleic Acid [4]) [°C] |
| --- | --- | --- | --- | --- |
| Cc1cn([C@H]2C[C@H](OP(=O)(O)OC[C@H]3O[C@@H](n4cc(C)c(=O)[nH]c4=O)C[C@@H]3OP(=O)(O)OC[C@H]3O[C@@H](n4cc(C)c(N)nc4=O)C[C@@H]3OP(=O)(O)OC[C@H]3O[C@@H](n4cc(C)c(=O)[nH]c4=O)C[C@@H]3OP(=O)(O)OC[C@H]3O[C@@H](n4cc(C)c(N)nc4=O)C[C@@H]3OP(=O)(O)OC[C@H]3O[C@@H](n4cc(C)c(=O)[nH]c4=O)C[C@@H]3OP(=O)(O)OC[C@H]3O[C@@H](c4cn(C56CC7CC(CC(C7)C5)C6)nn4)C[C@@H]3OP(=O)(O)OC[C@H]3O[C@@H](n4cc(C)c(=O)[nH]c4=O)C[C@@H]3OP(=O)(O)OC[C@H]3O[C@@H](n4cc(C)c(N)nc4=O)C[C@@H]3OP(=O)(O)OC[C@H]3O[C@@H](n4cc(C)c(=O)[nH]c4=O)C[C@@H]3OP(=O)(O)OC[C@H]3O[C@@H](n4cc(C)c(=O)[nH]c4=O)C[C@@H]3OP(=O)(O)OC[C@H]3O[C@@H](n4cc(C)c(=O)[nH]c4=O)C[C@@H]3OP(=O)(O)OC[C@H]3O[C@@H](n4cc(C)c(=O)[nH]c4=O)C[C@@H]3OP(=O)(O)OC[C@H]3O[C@@H](n4cc(C)c(=O)[nH]c4=O)C[C@@H]3O)[C@@H](COP(=O)(O)O[C@H]3C[C@H](n4cc(C)c(=O)[nH]c4=O)O[C@@H]3CO)O2)c(=O)nc1N | 17 | < 10 | 11 | < 10 |
| Cc1cn([C@H]2C[C@H](OP(=O)(O)OC[C@H]3O[C@@H](n4cc(C)c(=O)[nH]c4=O)C[C@@H]3OP(=O)(O)OC[C@H]3O[C@@H](n4cc(C)c(N)nc4=O)C[C@@H]3OP(=O)(O)OC[C@H]3O[C@@H](n4cc(C)c(=O)[nH]c4=O)C[C@@H]3OP(=O)(O)OC[C@H]3O[C@@H](n4cc(C)c(N)nc4=O)C[C@@H]3OP(=O)(O)OC[C@H]3O[C@@H](n4cc(C)c(=O)[nH]c4=O)C[C@@H]3OP(=O)(O)OC[C@H]3O[C@@H](c4cn(-c5cccc(O)c5)nn4)C[C@@H]3OP(=O)(O)OC[C@H]3O[C@@H](n4cc(C)c(=O)[nH]c4=O)C[C@@H]3OP(=O)(O)OC[C@H]3O[C@@H](n4cc(C)c(N)nc4=O)C[C@@H]3OP(=O)(O)OC[C@H]3O[C@@H](n4cc(C)c(=O)[nH]c4=O)C[C@@H]3OP(=O)(O)OC[C@H]3O[C@@H](n4cc(C)c(=O)[nH]c4=O)C[C@@H]3OP(=O)(O)OC[C@H]3O[C@@H](n4cc(C)c(=O)[nH]c4=O)C[C@@H]3OP(=O)(O)OC[C@H]3O[C@@H](n4cc(C)c(=O)[nH]c4=O)C[C@@H]3OP(=O)(O)OC[C@H]3O[C@@H](n4cc(C)c(=O)[nH]c4=O)C[C@@H]3O)[C@@H](COP(=O)(O)O[C@H]3C[C@H](n4cc(C)c(=O)[nH]c4=O)O[C@@H]3CO)O2)c(=O)nc1N | 21 | < 10 | 14 | < 10 |
| Cc1cn([C@H]2C[C@H](OP(=O)(O)OC[C@H]3O[C@@H](n4cc(C)c(=O)[nH]c4=O)C[C@@H]3OP(=O)(O)OC[C@H]3O[C@@H](n4cc(C)c(N)nc4=O)C[C@@H]3OP(=O)(O)OC[C@H]3O[C@@H](n4cc(C)c(=O)[nH]c4=O)C[C@@H]3OP(=O)(O)OC[C@H]3O[C@@H](n4cc(C)c(N)nc4=O)C[C@@H]3OP(=O)(O)OC[C@H]3O[C@@H](n4cc(C)c(=O)[nH]c4=O)C[C@@H]3OP(=O)(O)OC[C@H]3O[C@@H](c4cn(-c5cccc(NC(N)=O)c5)nn4)C[C@@H]3OP(=O)(O)OC[C@H]3O[C@@H](n4cc(C)c(=O)[nH]c4=O)C[C@@H]3OP(=O)(O)OC[C@H]3O[C@@H](n4cc(C)c(N)nc4=O)C[C@@H]3OP(=O)(O)OC[C@H]3O[C@@H](n4cc(C)c(=O)[nH]c4=O)C[C@@H]3OP(=O)(O)OC[C@H]3O[C@@H](n4cc(C)c(=O)[nH]c4=O)C[C@@H]3OP(=O)(O)OC[C@H]3O[C@@H](n4cc(C)c(=O)[nH]c4=O)C[C@@H]3OP(=O)(O)OC[C@H]3O[C@@H](n4cc(C)c(=O)[nH]c4=O)C[C@@H]3OP(=O)(O)OC[C@H]3O[C@@H](n4cc(C)c(=O)[nH]c4=O)C[C@@H]3O)[C@@H](COP(=O)(O)O[C@H]3C[C@H](n4cc(C)c(=O)[nH]c4=O)O[C@@H]3CO)O2)c(=O)nc1N | 22 | 13 | 17 | < 10 |
| Cc1cn([C@H]2C[C@H](OP(=O)(O)OC[C@H]3O[C@@H](n4cc(C)c(=O)[nH]c4=O)C[C@@H]3OP(=O)(O)OC[C@H]3O[C@@H](n4cc(C)c(N)nc4=O)C[C@@H]3OP(=O)(O)OC[C@H]3O[C@@H](n4cc(C)c(=O)[nH]c4=O)C[C@@H]3OP(=O)(O)OC[C@H]3O[C@@H](n4cc(C)c(N)nc4=O)C[C@@H]3OP(=O)(O)OC[C@H]3O[C@@H](n4cc(C)c(=O)[nH]c4=O)C[C@@H]3OP(=O)(O)OC[C@H]3O[C@@H](c4cn(-c5ccccc5C(=O)O)nn4)C[C@@H]3OP(=O)(O)OC[C@H]3O[C@@H](n4cc(C)c(=O)[nH]c4=O)C[C@@H]3OP(=O)(O)OC[C@H]3O[C@@H](n4cc(C)c(N)nc4=O)C[C@@H]3OP(=O)(O)OC[C@H]3O[C@@H](n4cc(C)c(=O)[nH]c4=O)C[C@@H]3OP(=O)(O)OC[C@H]3O[C@@H](n4cc(C)c(=O)[nH]c4=O)C[C@@H]3OP(=O)(O)OC[C@H]3O[C@@H](n4cc(C)c(=O)[nH]c4=O)C[C@@H]3OP(=O)(O)OC[C@H]3O[C@@H](n4cc(C)c(=O)[nH]c4=O)C[C@@H]3OP(=O)(O)OC[C@H]3O[C@@H](n4cc(C)c(=O)[nH]c4=O)C[C@@H]3O)[C@@H](COP(=O)(O)O[C@H]3C[C@H](n4cc(C)c(=O)[nH]c4=O)O[C@@H]3CO)O2)c(=O)nc1N | 17 | < 10 | 15 | 12 |
| Cc1cn([C@H]2C[C@H](OP(=O)(O)OC[C@H]3O[C@@H](n4cc(C)c(=O)[nH]c4=O)C[C@@H]3OP(=O)(O)OC[C@H]3O[C@@H](n4cc(C)c(N)nc4=O)C[C@@H]3OP(=O)(O)OC[C@H]3O[C@@H](n4cc(C)c(=O)[nH]c4=O)C[C@@H]3OP(=O)(O)OC[C@H]3O[C@@H](n4cc(C)c(N)nc4=O)C[C@@H]3OP(=O)(O)OC[C@H]3O[C@@H](n4cc(C)c(=O)[nH]c4=O)C[C@@H]3OP(=O)(O)OC[C@H]3O[C@@H](c4cn(Cc5ccccc5)nn4)C[C@@H]3OP(=O)(O)OC[C@H]3O[C@@H](n4cc(C)c(=O)[nH]c4=O)C[C@@H]3OP(=O)(O)OC[C@H]3O[C@@H](n4cc(C)c(N)nc4=O)C[C@@H]3OP(=O)(O)OC[C@H]3O[C@@H](n4cc(C)c(=O)[nH]c4=O)C[C@@H]3OP(=O)(O)OC[C@H]3O[C@@H](n4cc(C)c(=O)[nH]c4=O)C[C@@H]3OP(=O)(O)OC[C@H]3O[C@@H](n4cc(C)c(=O)[nH]c4=O)C[C@@H]3OP(=O)(O)OC[C@H]3O[C@@H](n4cc(C)c(=O)[nH]c4=O)C[C@@H]3OP(=O)(O)OC[C@H]3O[C@@H](n4cc(C)c(=O)[nH]c4=O)C[C@@H]3O)[C@@H](COP(=O)(O)O[C@H]3C[C@H](n4cc(C)c(=O)[nH]c4=O)O[C@@H]3CO)O2)c(=O)nc1N | 19 | < 10 | 12 | < 10 |
